# Assay results: BindingDB's records for doi:10.1021/jm9910324 (University of Camerino, 1999)
# Structures can show the parent of a compound that is named as a salt.
# Assays:
# [1] = biological target: T1, Alpha-1B adrenergic receptor (Homo sapiens, UniProt P35368); assay: The binding affinity was evaluated on cloned human alpha-1B adrenergic receptor expressed in chinese hamster ovary(CHO) cells by using [3H]prazosin as radioligand.
# T1 sequence (P35368 whole entry): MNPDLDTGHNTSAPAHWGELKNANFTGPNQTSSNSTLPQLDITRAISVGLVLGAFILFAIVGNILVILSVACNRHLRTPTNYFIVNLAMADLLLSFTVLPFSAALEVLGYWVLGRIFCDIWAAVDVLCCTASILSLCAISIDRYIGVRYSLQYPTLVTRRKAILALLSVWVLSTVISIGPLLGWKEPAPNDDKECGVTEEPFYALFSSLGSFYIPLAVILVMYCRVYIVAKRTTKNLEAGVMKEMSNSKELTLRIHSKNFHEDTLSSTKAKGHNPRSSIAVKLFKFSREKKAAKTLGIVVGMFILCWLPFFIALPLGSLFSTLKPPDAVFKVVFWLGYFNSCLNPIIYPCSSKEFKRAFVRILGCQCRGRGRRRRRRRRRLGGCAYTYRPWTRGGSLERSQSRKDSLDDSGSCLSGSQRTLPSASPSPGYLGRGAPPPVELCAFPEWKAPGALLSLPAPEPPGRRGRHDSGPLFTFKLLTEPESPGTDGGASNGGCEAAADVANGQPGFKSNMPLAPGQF
# Procedure, shortened: (§1)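 Membranes (30 μg protein) from CHO cells stably expressing each human α1 subtype, in 50 mM Tris-HCl pH 7.4. Incubated with 0.1–0.4 nM [3H]prazosin for 30 min at 25 °C, competitor 1 pM–10 μM. Nonspecific binding with 10 μM phentolamine. Ki by Cheng-Prusoff. 2–3 experiments in triplicate.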
# [2] = biological target: T2, Alpha-2A adrenergic receptor [16-465]/Alpha-2B adrenergic receptor/Alpha-2C adrenergic receptor (Rattus norvegicus, UniProt P19328+P22086+P22909); assay: The binding affinity was evaluated on alpha-2 adrenergic receptor expressed in rat cortex by using [3H]rauwolscine as radioligand.
# T2 construct: 16-465
# T2 sequence (P22909 whole entry): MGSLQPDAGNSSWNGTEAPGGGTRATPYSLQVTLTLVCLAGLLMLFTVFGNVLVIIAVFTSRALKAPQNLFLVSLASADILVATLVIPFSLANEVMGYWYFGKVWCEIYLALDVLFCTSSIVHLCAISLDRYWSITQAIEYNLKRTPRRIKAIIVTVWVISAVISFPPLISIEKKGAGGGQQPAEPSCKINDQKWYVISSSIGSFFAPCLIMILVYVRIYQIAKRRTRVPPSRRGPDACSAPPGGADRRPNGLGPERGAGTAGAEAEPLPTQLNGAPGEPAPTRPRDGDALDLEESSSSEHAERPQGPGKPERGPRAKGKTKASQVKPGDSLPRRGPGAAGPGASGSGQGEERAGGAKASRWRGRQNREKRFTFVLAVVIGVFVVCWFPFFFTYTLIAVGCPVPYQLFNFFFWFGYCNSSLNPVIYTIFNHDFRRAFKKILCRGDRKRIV
# T2 sequence (P22086 whole entry): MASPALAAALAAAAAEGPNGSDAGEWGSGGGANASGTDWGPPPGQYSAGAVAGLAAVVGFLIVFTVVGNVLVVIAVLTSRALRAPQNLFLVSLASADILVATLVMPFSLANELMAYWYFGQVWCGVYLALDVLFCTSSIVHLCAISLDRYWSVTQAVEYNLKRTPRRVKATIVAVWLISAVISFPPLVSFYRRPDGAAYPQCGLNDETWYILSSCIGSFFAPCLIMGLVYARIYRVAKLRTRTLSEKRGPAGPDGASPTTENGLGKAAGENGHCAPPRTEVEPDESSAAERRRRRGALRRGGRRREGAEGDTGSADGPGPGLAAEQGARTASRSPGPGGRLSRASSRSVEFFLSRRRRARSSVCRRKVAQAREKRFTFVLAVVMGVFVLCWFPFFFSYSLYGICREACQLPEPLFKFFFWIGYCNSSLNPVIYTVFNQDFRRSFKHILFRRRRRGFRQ
# T2 sequence (P19328 whole entry): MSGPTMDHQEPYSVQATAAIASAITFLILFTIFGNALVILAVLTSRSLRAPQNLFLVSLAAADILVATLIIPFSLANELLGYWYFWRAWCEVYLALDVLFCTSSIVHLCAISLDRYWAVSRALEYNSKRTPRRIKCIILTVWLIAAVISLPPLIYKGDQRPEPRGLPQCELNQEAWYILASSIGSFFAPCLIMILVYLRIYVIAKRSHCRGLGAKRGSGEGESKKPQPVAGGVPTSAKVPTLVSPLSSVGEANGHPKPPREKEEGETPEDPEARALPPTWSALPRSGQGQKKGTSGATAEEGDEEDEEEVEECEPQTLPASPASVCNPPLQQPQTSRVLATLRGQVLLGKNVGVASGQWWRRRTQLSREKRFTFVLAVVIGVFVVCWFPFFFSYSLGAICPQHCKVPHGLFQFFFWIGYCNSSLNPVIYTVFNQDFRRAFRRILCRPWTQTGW
# Procedure, shortened: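 Male Sprague-Dawley rat cerebral cortex membranes, washed in Tris-HCl pH 7.4 and held in buffer with 10 μM pargiline and 0.1% ascorbic acid. Incubated 30 min at 25 °C with 0.5-1.5 nM [3H]rauwolscine; nonspecific binding with 10 μM phentolamine. Filtration, scintillation counting. Ki from Cheng-Prusoff; 2-3 experiments in triplicate.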
# [3] = biological target: D(2) dopamine receptor (Rattus norvegicus, UniProt P61169); assay: The binding affinity was evaluated on Dopamine receptor D2 expressed in rat striatum by using [3H]spiperone as radioligand
# Procedure, shortened: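 Rat striatum membranes in Tris-HCl with 10 μM pargyline, 0.1% ascorbic acid, 120 mM NaCl, 5 mM KCl, 2 mM CaCl2, 1 mM MgCl2. Incubated 15 min at 37 °C with 0.2–0.6 nM [3H]spiperone. Nonspecific binding with 1 μM (+)-butaclamol. Ki by Cheng-Prusoff. 2–3 experiments in triplicate.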
# [4] = biological target: 5-hydroxytryptamine receptor 2A (Rattus norvegicus, UniProt P14842); assay: The binding affinity was evaluated on 5-hydroxytryptamine 2A receptor expressed in rat cortex by using [3H]ketanserin as radioligand.
# Procedure, shortened: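 Rat cerebral cortex membranes in Tris-HCl pH 7.4 with 10 μM pargyline and 0.1% ascorbic acid. Incubated 20 min at 37 °C with 0.7–1.3 nM [3H]ketanserin. Nonspecific binding with 2 μM ketanserin. Filtration and scintillation counting. Ki by Cheng-Prusoff. 2–3 experiments in triplicate.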
# [5] = biological target: T1, Alpha-1B adrenergic receptor; assay: The binding affinity was evaluated on cloned human Alpha-1B adrenergic receptor expressed in chinese hamster ovary(CHO) cells by using [3H]prazosin as radioligand.; procedure, shortened: as §1
# [6] = biological target: T3, Alpha-1A adrenergic receptor (Homo sapiens, UniProt P35348); assay: The binding affinity was evaluated on cloned human Alpha-1A adrenergic receptor expressed in chinese hamster ovary(CHO) cells by using [3H]prazosin as radioligand.; procedure, shortened: as §1
# T3 sequence (P35348 whole entry): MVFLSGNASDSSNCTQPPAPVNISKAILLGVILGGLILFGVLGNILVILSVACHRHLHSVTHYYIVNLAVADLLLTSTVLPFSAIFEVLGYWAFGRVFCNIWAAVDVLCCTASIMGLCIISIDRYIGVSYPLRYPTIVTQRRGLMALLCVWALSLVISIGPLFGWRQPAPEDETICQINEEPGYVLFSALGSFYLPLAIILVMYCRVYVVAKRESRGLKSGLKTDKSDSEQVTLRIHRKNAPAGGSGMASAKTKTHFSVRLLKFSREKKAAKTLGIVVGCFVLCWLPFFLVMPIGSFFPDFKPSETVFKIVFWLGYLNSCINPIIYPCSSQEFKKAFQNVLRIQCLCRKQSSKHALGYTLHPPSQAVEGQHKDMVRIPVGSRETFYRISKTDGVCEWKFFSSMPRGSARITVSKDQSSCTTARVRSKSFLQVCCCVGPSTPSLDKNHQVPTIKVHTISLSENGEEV
# [7] = biological target: T4, 5-hydroxytryptamine receptor 1A (Homo sapiens, UniProt P08908); assay: The binding affinity was evaluated on cloned human 5-hydroxytryptamine 1A receptor expressed in HeLa cells by using DPAT as radioligand.
# T4 sequence (P08908 whole entry): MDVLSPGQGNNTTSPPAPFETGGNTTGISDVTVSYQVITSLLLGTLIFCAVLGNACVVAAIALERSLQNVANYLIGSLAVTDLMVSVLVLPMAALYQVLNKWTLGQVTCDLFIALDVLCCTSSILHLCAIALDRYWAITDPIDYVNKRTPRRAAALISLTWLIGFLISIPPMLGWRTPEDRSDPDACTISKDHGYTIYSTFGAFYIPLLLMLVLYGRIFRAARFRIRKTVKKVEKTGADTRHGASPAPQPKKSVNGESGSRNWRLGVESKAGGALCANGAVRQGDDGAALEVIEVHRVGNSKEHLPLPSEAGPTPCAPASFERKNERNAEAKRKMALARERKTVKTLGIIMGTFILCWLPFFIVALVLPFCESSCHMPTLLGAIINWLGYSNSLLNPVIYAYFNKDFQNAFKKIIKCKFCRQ
# Procedure, shortened: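 Membranes from HeLa cells stably expressing human 5-HT1A, in 50 mM Tris-HCl pH 7.4, 2.5 mM MgCl2, 10 μM pargyline. Nonspecific binding with 10 μM 5-HT. Filtration. Ki by Cheng-Prusoff. 2–3 experiments in triplicate.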
# [8] = biological target: T5, Alpha-1D adrenergic receptor (Homo sapiens, UniProt P25100); assay: The binding affinity was evaluated on cloned human Alpha-1D adrenergic receptor expressed in chinese hamster ovary(CHO) cells by using [3H]-prazosin as radioligand.; procedure, shortened: as §1
# T5 sequence (P25100 whole entry): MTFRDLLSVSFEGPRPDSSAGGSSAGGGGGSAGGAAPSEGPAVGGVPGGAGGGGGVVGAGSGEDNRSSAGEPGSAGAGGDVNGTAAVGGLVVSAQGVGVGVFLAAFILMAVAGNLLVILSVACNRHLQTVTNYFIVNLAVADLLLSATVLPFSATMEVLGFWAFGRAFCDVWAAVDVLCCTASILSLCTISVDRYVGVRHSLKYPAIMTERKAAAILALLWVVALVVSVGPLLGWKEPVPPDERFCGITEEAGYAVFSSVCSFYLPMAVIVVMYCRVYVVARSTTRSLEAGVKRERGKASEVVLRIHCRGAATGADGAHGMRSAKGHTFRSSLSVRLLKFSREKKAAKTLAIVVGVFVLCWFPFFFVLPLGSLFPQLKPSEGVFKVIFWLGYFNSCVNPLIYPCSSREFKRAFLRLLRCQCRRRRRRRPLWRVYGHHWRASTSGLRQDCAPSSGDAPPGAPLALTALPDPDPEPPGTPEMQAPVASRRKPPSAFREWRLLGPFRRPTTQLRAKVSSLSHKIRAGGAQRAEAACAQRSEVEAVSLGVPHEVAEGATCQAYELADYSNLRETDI
# [9] = biological target: T3, Alpha-1A adrenergic receptor; assay: The binding affinity was evaluated on cloned human alpha-1A adrenergic receptor expressed in chinese hamster ovary(CHO) cells by using [3H]prazosin as radioligand.; procedure, shortened: as §1
# [10] = biological target: T5, Alpha-1D adrenergic receptor; assay: The binding affinity was evaluated on cloned human alpha-1D adrenergic receptor expressed in chinese hamster ovary(CHO) cells by using [3H]prazosin as radioligand.; procedure, shortened: as §1
# [11] = biological target: T2, Alpha-2A adrenergic receptor [16-465]/Alpha-2B adrenergic receptor/Alpha-2C adrenergic receptor; assay: The binding affinity was evaluated on Alpha-2 adrenergic receptor expressed in rat cortex by using [3H]rauwolscine as radioligand.
# Procedure, shortened: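 Male Sprague-Dawley rat cerebral cortex membranes, washed in Tris-HCl pH 7.4 and resuspended with 10 μM pargyline and 0.1% ascorbic acid. Incubated 30 min at 25 °C with 0.5–1.5 nM [3H]rauwolscine. Nonspecific binding with 10 μM phentolamine. Filtration on PEI-treated filters. Ki by Cheng-Prusoff. 2–3 experiments in triplicate.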
# D(2) dopamine receptor, sequence (P61169 whole entry): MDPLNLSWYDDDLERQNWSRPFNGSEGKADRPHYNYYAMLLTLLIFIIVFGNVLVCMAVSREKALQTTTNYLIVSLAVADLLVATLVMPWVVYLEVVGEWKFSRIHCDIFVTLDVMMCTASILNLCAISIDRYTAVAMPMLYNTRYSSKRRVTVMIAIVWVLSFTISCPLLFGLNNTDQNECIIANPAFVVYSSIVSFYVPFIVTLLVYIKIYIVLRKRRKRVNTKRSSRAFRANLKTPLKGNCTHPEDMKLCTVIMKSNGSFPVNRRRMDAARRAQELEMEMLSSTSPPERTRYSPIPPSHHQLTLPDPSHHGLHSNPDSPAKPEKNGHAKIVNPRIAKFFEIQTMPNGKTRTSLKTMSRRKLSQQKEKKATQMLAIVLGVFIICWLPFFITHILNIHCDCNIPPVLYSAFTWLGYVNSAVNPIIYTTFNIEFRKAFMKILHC
# 5-hydroxytryptamine receptor 2A, sequence (P14842 whole entry): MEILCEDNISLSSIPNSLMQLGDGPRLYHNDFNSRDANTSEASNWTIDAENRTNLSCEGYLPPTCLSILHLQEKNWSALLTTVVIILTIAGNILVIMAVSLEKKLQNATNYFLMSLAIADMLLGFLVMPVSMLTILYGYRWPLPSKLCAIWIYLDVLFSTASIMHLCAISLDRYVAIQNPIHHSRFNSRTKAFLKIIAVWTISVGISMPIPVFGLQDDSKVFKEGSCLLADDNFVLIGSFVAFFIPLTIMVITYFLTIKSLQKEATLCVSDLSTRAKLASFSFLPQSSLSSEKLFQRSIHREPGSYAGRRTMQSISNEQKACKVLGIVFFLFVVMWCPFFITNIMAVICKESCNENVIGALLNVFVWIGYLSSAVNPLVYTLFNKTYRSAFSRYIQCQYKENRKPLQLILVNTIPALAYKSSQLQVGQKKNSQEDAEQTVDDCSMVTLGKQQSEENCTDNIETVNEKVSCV
Structure (SMILES),pKi [1],pKi [2],pKi [3],pKi [4],pKi [5],pKi [6],pKi [7],pKi [8],pKi [9],pKi [10],pKi [11]
CCCN(CCC)C1CCc2cccc(O)c2C1 (stereo not given),< 6,6.08,< 6,< 6,–,–,–,–,–,–,–
COc1cccc(OC)c1OCCNCCOc1ccccc1OCc1ccccc1,–,–,–,–,9.27,9.33,7.93,10.2,–,–,–
COc1cccc(OC)c1OCCNCC1C(=O)c2ccccc2SC1c1ccccc1 (stereo not given),–,–,–,–,< 6,–,7.36,–,7.42,6.37,–
COc1cccc(OC)c1OCCNCC1Oc2ccccc2CC1c1ccccc1 (stereo not given),6.51,–,< 6,< 6,6.58,8.49,6.84,7.28,6.78,6.86,< 6
COc1cccc(OC)c1OCCNCC1C(=O)c2ccccc2CC1c1ccccc1 (stereo not given),6.11,6.45,< 6,6.63,–,–,6.83,–,8.06,6.88,–
COc1cccc(OC)c1OCCNCC1=Cc2ccccc2OC1c1ccccc1 (stereo not given),–,–,–,–,6.84,7.14,8.08,6.95,–,–,–
COc1cccc(OC)c1OCCNCC1C(=O)c2ccccc2OC1c1ccccc1 (stereo not given),6.84,< 6,< 6,6.2,–,–,6.73,–,9.22,7.93,–
COc1cccc(OC)c1OCCNCC1COc2ccccc2O1 (stereo not given) [WB-4101 hydrochloride],–,7.83,6.91,6,–,–,8.68,–,9.37,–,–
